Test results from ChEMBL document CHEMBL1122896, “Comparative computer graphics and solution studies of the DNA interaction of substituted anthraquinones based on doxorubicin and mitoxantrone” (1985).

Columns and labels:
HEp-2 [1] = test: Antiproliferative effect against Hep2 cell lines at a concentration of 1 uM; assay type: functional, Homo sapiens
Mus musculus [2] = test: In vivo antileukemic activity against P-388 cells in mice and the treated /control value was determined at schedule Q01Dx01 at a dose of 8 mg/kg; assay type: functional
How it was run: (§1)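 Mice bearing P-388 leukaemia received the hydrochloride salts as a single dose on day 3 after inoculation (Q01D×01). Activity is expressed as treated/control (T/C).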

Nucleic Acid [3] = test: Compound was evaluated for DNA binding affinity; assay type: nucleic-acid assay; conditions: Bos taurus
How it was run: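 Drug solution (5 × 10^-5 M, 3 mL; three samples) was titrated with sequential aliquots of 2.5 × 10^-3 M DNA. Absorbance was read at the unbound-drug λmax after equilibration, against a buffer blank. Free and bound drug were derived from the fractional decrease in extinction. Affinity K and site number n were taken from a Scatchard plot.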

HeLa [4] = test: Antiproliferative effect against HeLa cell lines at a concentration of 1 uM; assay type: functional, Homo sapiens
Mus musculus [5] = test: In vivo antileukemic activity against P-388 cells in mice and the treated /control value was determined at schedule Q01Dx01 at a dose of 128 mg/kg; assay type: functional; how it was run: as §1
Nucleic Acid [6] = test: Concentration to give comigration of ccc PM-2 DNA with nicked PM-2 DNA under electrophoresis was evaluated.; assay type: nucleic-acid assay; conditions: unidentified phage
How it was run: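 Agarose tube gels (1%, pH 7.4 Tris-Cl/EDTA/NaCl/acetate buffer) contained drug at final 0.00–1.00 µg/mL. PM-2 ccc-DNA was loaded with drug at a 5:1 DNA phosphate:drug ratio and run at 45 V, 20–25 °C, for 3–4 h. Gels were stained with ethidium. The critical concentration is where ccc-DNA comigrates with nicked PM-2 DNA.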

Mus musculus [7] = test: In vivo antileukemic activity against P-388 cells in mice and the treated /control value was determined at schedule Q01Dx01 at a dose of 64 mg/kg; assay type: functional; how it was run: as §1
Mus musculus [8] = test: In vivo antileukemic activity against P-388 cells in mice and the treated /control value was determined at schedule Q01Dx01 at a dose of 32 mg/kg; assay type: functional; how it was run: as §1
Mus musculus [9] = test: In vivo antileukemic activity against P-388 cells in mice and the treated /control value was determined at schedule Q01Dx01 at a dose of 1 mg/kg; assay type: functional; how it was run: as §1
Mus musculus [10] = test: In vivo antileukemic activity against P-388 cells in mice and the treated /control value was determined at schedule Q01Dx01 at a dose of 4 mg/kg; assay type: functional; how it was run: as §1
Mus musculus [11] = test: In vivo antileukemic activity against P-388 cells in mice and the treated /control value was determined at schedule Q01Dx01 at a dose of 2 mg/kg; assay type: functional; how it was run: as §1
Mus musculus [12] = test: In vivo antileukemic activity against P-388 cells in mice and the treated /control value was determined at schedule Q01Dx01 at a dose of 16 mg/kg; assay type: functional; how it was run: as §1
Mus musculus [13] = test: In vivo antileukemic activity against P-388 cells in mice and the treated /control value was determined at schedule Q04Dx03 at a dose of 16 mg/kg
Mus musculus [14] = test: In vivo antileukemic activity against P-388 cells in mice and the treated /control value was determined at schedule Q04Dx03 at a dose of 8 mg/kg
HEp-2 [15] = test: Antiproliferative effect against Hep2 cell lines at a concentration of 10.0 uM; assay type: functional, Homo sapiens
Mus musculus [16] = test: In vivo antileukemic activity against P-388 cells in mice and the treated /control value was determined at schedule Q04Dx03 at a dose of 4 mg/kg
HeLa [17] = test: Antiproliferative effect against HeLa cell lines at a concentration of 10.0 uM; assay type: functional, Homo sapiens

Row | SMILES | Affinity constant (Nucleic Acid [3]) [M⁻¹] | Critical concentration (Nucleic Acid [6]) [µg/mL] | No. of untreated cells (HEp-2 [1]) [%] | T/C (Mus musculus [2]) | No. of untreated cells (HeLa [4]) [%] | T/C (Mus musculus [5]) | T/C (Mus musculus [7]) | T/C (Mus musculus [8]) | T/C (Mus musculus [9]) | T/C (Mus musculus [10]) | T/C (Mus musculus [11]) | T/C (Mus musculus [12]) | T/C (Mus musculus [13]) | T/C (Mus musculus [14]) | No. of untreated cells (HEp-2 [15]) [%] | T/C (Mus musculus [16]) | No. of untreated cells (HeLa [17]) [%]
1 | COc1cccc2c1C(=O)c1c(O)c3c(c(O)c1C2=O)C[C@@](O)(C(=O)CO)C[C@@H]3O[C@H]1C[C@H](N)[C@H](O)[C@H](C)O1 [DOXORUBICIN] |  |  | 56 |  | 52 |  |  |  |  |  |  |  |  |  |  |  | 
2 | CCN(CC)CCNc1cccc2c1C(=O)c1ccccc1C2=O | 1.48e+06 | 0.8 |  | 100 |  |  |  |  | 105 | 100 | 98 | 95 |  |  | 92 |  | 96

The next lines start with results.

Row | Affinity constant (Nucleic Acid [3]) [M⁻¹] | Critical concentration (Nucleic Acid [6]) [µg/mL] | SMILES | No. of untreated cells (HEp-2 [1]) [%] | T/C (Mus musculus [2]) | No. of untreated cells (HeLa [4]) [%] | T/C (Mus musculus [5]) | T/C (Mus musculus [7]) | T/C (Mus musculus [8]) | T/C (Mus musculus [9]) | T/C (Mus musculus [10]) | T/C (Mus musculus [11]) | T/C (Mus musculus [12]) | T/C (Mus musculus [13]) | T/C (Mus musculus [14]) | No. of untreated cells (HEp-2 [15]) [%] | T/C (Mus musculus [16]) | No. of untreated cells (HeLa [17]) [%]
3 | 3.97e+06 | 0.16 | CCN(CC)CCNc1cccc2c1C(=O)c1cccc(NCCN(CC)CC)c1C2=O | 64 | 98 | 75 | 92 | 105 | 100 | 102 | 107 | 98 | 105 |  |  |  |  | 
4 | 3.17e+06 | 0.16 | CCN(CC)CCNc1ccc(NCCN(CC)CC)c2c1C(=O)c1ccccc1C2=O | 88 | 107 | 98 | 111 | 97 | 103 | 117 | 100 | 95 | 112 |  |  |  |  | 
5 | 1.71e+06 | 0.4 | CCN(CC)CCNc1cccc2c1C(=O)c1c(NCCN(CC)CC)cccc1C2=O |  | 107 |  |  |  |  |  | 105 | 104 |  | 102 | 98 | 84 | 91 | 64
